Laboratory results reported in PMC10357458 (ACS Omega, 2023).

System: CAIX-positive SK-RC-52 cells
Test: Cellular binding, flow cytometry and confocal microscopy on CAIX-positive cells
Type: cell-based, human
Conditions: fluorescent derivatives, 100 nM, 30 min
Method in brief: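 SK-RC-52 human renal carcinoma cells were grown in RPMI with 10% FCS and 1% antibiotic-antimycotic at 37 °C, 5% CO₂, and split 1:6 with 0.05% trypsin-EDTA. For confocal imaging, cells were seeded at 10^4 per chamber well in RPMI with 10% FBS and 10 mM HEPES, then grown overnight. Fluorescein-labelled test compounds were imaged with DAPI-stained nuclei. Acetazolamide-fluorescein was the positive control and untargeted fluorescein the negative control.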

CC(=O)Nc1nnc(S(N)(=O)=O)s1 [AAZ, acetazolamide]
binding to CAIX on the surface of SK-RC-52 cells: accumulated on the surface
